Molecules are shown by their SMILES. Where only a bound is given, the exact number is not on record here.

The experiment addresses T1, UDP-3-O-acyl-N-acetylglucosamine deacetylase (Pseudomonas aeruginosa (strain ATCC 15692 / PAO1 / 1C / PRS 101 / LMG12228), UniProt P47205).
T1 sequence (P47205 whole entry): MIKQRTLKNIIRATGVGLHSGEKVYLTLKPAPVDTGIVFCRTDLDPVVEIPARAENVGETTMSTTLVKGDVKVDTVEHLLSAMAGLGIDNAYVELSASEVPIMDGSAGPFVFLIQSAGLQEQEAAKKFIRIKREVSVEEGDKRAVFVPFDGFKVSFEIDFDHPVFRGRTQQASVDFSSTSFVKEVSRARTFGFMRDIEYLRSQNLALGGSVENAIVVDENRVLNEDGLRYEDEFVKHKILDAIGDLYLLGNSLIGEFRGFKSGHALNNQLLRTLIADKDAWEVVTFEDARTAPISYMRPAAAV
Briefly: Inhibition of Pseudomonas aeruginosa UDP-3-O-acyl-N-acetylglucosamine Deacetylase (LpxC) in vitro. The gist of the method:
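Purified recombinant P. aeruginosa LpxC (IPTG-induced, zinc-reconstituted) at 2 nM incubated with 150 nM [3H-acetyl]-UDP-3-O-(R-3-hydroxydecanoyl)-GlcNAc for 90 min at room temperature (22 °C). Buffer is sodium phosphate pH 7.5 with 1 mg/mL BSA. Stopped with activated charcoal suspension. Released [3H]-acetate in the clarified supernatant counted by scintillation. 5 mM EDTA controls define nonspecific tritium release. IC50 determined.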
On to `O=C(NC(CO)C(=O)NO)c1ccc(F)cc1` (stereo not drawn), for which the IC50 is above 50 µM.
With `Cc1cc(C2=NC(C(=O)NO)CO2)ccc1F` (stereo not drawn) the figure was 1.2 µM; with `O=C(NO)C1CSC(c2ccc(F)cc2)=N1` (stereo not drawn), 62.5 µM.
In the case of `CC(C)=CCOc1ccc(C2=NC(C(=O)NO)CO2)cc1OC(F)(F)F` (stereo not drawn), the midpoint of inhibition, the IC50, lay at 0.19 µM.
As for `O=C(NO)C1COC(c2cc(F)cc(C(F)(F)F)c2)=N1` (stereo not drawn), the figure is 25 µM.
As for `O=C(NO)C1COC(c2cccc(OC(F)(F)F)c2)=N1` (stereo not drawn), the figure is 6 µM.
With `O=C(NO)C1CCOC(c2cc3cc(F)ccc3[nH]2)=N1` (stereo not drawn) the figure was 31.2 µM.
Compound `O=C(NO)C1COC(c2ccc(OC(F)(F)F)c(Cl)c2)=N1` (stereo not drawn) gave a half-inhibitory concentration (IC50) of 30 µM.
Turning to `C=CCOc1ccc(C2=NC(C(=O)NO)CO2)cc1OC(F)(F)F` (stereo not drawn), the IC50 is 0.12 µM.
With `COc1c(F)cc(C2=NC(C(=O)NO)CO2)cc1Br` (stereo not drawn) the figure was 9 µM.
With `O=C(NO)C1COC(c2[nH]c3ccc(F)cc3c2Cl)=N1` (stereo not drawn), the concentration for half-maximal inhibition (IC50) turned out to be 0.3 µM.
As to `Cc1ccc(C(=O)NC(CO)C(=O)NO)cc1` (stereo not drawn), the IC50 is above 50 µM.
As for `O=C(NO)C1COC(c2ccc(OC(F)(F)F)cc2)=N1` (stereo not drawn), inhibition was half-maximal at 5 µM (IC50).
`O=C(NO)C1COC(c2ccc(C(F)(F)F)cc2)=N1` (stereo not drawn) returned a 50% inhibitory concentration (IC50) of 7.8 µM.
With `O=C(NO)C1COC(c2ccc(Br)cc2)=N1` (stereo not drawn) the figure was 2.7 µM; with `CCCc1ccc(-c2ccc(C3=NC(C(=O)NO)CO3)cc2)cc1` (stereo not drawn), 0.28 µM; with `CN(C)c1ccc(C2=NC(C(=O)NO)CO2)cc1` (stereo not drawn), 4.9 µM.
As for `CCCCn1nc(C2=NC(C(=O)NO)CO2)c2ccccc21` (stereo not drawn), the figure is 10 µM.
Turning to `O=C(NO)C1COC(c2ccc([N+](=O)[O-])cc2)=N1` (stereo not drawn), the midpoint of inhibition, the IC50, lay at 5.4 µM.
As to `O=C(NO)C1COC(c2cccc(C(F)(F)F)c2)=N1` (stereo not drawn), 2.5 µM corresponded to half-maximal inhibition (IC50).
As for `C=CCOc1ccc(C2=NC(C(=O)NO)CO2)cc1C(F)(F)F` (stereo not drawn), the figure is 2.2 µM.
As for `C=CCCOc1ccc(C2=NC(C(=O)NO)CO2)cc1` (stereo not drawn), the figure is 5.6 µM; as for `O=C(NO)C1COC(c2[nH]nc3ccccc23)=N1` (stereo not drawn), 5.5 µM; as for `CCCc1cc(C(=O)NC(CO)C(=O)NO)cc(OC(F)(F)F)c1OC` (stereo not drawn), above 50 µM.
As for `O=C(NO)C1CSC(c2ccc(OC(F)(F)F)cc2)=N1` (stereo not drawn), the figure is 21.7 µM.
In the case of `O=C(NO)C1COC(c2ccc(COc3cccc([N+](=O)[O-])c3)cc2)=N1` (stereo not drawn), the IC50 came to 0.56 µM.
As for `Cc1c(C2=NC(C(=O)NO)CS2)cnn1-c1ccccc1` (stereo not drawn), the figure is above 60 µM.
With `O=C(NO)C1COC(c2cnn(-c3ccccc3)c2C(F)(F)F)=N1` (stereo not drawn) the figure was above 30 µM; with `Cc1ccc(C2=NC(C(=O)NO)CCO2)cc1` (stereo not drawn), above 50 µM.
With `O=C(NO)C1COC(c2ccc(O)cc2)=N1` (stereo not drawn) the figure was above 30 µM; with `C=CCCOc1ccc(C(=O)NC(CO)C(=O)NO)cc1` (stereo not drawn), 3.9 µM.
`CCCc1cc(C2=NC(C(=O)NO)CS2)cc(OC(F)(F)F)c1OC` (stereo not drawn) yielded an IC50 of 17.8 µM.
Compound `O=C(NO)C1COC(c2ccc(OCc3cccc(C(F)(F)F)c3)c(F)c2)=N1` (stereo not drawn) yielded an IC50 of 0.84 µM.
As for `CC(=O)Nc1ccc(C2=NC(C(=O)NO)CO2)cc1` (stereo not drawn), the figure is above 30 µM; as for `C=CCOc1ccc(C(=O)NC(CO)C(=O)NO)cc1OC(F)(F)F` (stereo not drawn), 7.5 µM.
As to `CCOc1cc(C(=O)NC(CO)C(=O)NO)ccc1F` (stereo not drawn), 46 µM corresponded to half-maximal inhibition (IC50).
As for `COc1ccc(C2=NC(C(=O)NO)CO2)cc1OC(F)(F)F` (stereo not drawn), the figure is 0.16 µM.
As for `O=C(NC(CO)C(=O)NO)c1n[nH]c2ccccc12` (stereo not drawn), the figure is 13 µM; as for `Cc1ccc(C2=NC(C(=O)NO)CS2)cc1` (stereo not drawn), 38.5 µM.
Take `O=C(NO)C1CCOC(c2ccc(F)c(C(F)(F)F)c2)=N1` (stereo not drawn): inhibition was half-maximal at 21.2 µM (IC50).
With `C=CCOc1ccc(C2=NC(C(=O)NO)CO2)cc1F` (stereo not drawn) the figure was 1.4 µM; with `CCCCn1nc2ccccc2c1C1=NC(C(=O)NO)CO1` (stereo not drawn), 12 µM; with `O=C(NO)C1COC(c2ccc(F)c(Br)c2)=N1` (stereo not drawn), 4.9 µM.
As for `CC(=O)c1ccc(C2=NC(C(=O)NO)CO2)cc1` (stereo not drawn), the figure is 18 µM.
With `O=C(NO)C1COC(c2ccc(I)cc2)=N1` (stereo not drawn) the figure was 5.5 µM.
`CCCCc1ccc(C2=NC(C(=O)NO)CO2)cc1` (stereo not drawn) returned a half-maximal inhibitory concentration (IC50) of 7.3 µM.
For the compound `Cc1ccc(C2=NC(C(=O)NO)CO2)cc1` (stereo not drawn), the 50% inhibitory concentration (IC50) came to 20 µM.
With `CCOc1cc(C2=NC(C(=O)NO)CO2)ccc1F` (stereo not drawn) the figure was 1 µM.
With `O=C(NO)C1COC(c2ccc(C(F)(F)F)nc2)=N1` (stereo not drawn) the figure was 10 µM; with `O=C(NO)C1COC(c2ccc(F)c(C(F)(F)F)c2)=N1` (stereo not drawn), 1.3 µM; with `O=C(NO)C1COC(c2ccc(OCc3ccccc3C(F)(F)F)c(F)c2)=N1` (stereo not drawn), 9.6 µM.
Compound `CCCc1cc(C2=NC(C(=O)NO)CO2)ccc1F` (stereo not drawn) displayed an IC50 of 0.96 µM.
As for `O=C(NO)C1COC(c2ccc(OCc3cccc([N+](=O)[O-])c3)cc2)=N1` (stereo not drawn), the figure is 1 µM; as for `CCCCCCCOc1ccc(C2=NC(C(=O)NO)CO2)cc1` (stereo not drawn), above 30 µM.
Turning to `C=CCCOc1ccc(C2=NC(C(=O)NO)CS2)cc1` (stereo not drawn), the 50% inhibitory concentration (IC50) came to 58.7 µM.
With `O=C(NO)C1COC(c2ccc(F)cc2)=N1` (stereo not drawn) the figure was 6 µM; with `Cc1c(C2=NC(C(=O)NO)CO2)cnn1-c1ccccc1` (stereo not drawn), above 30 µM; with `O=C(NO)C1COC(c2cc3cc(F)ccc3[nH]2)=N1` (stereo not drawn), 1.6 µM.
As for `CCCc1cc(C2=NC(C(=O)NO)CO2)cc(OC(F)(F)F)c1OC` (stereo not drawn), the figure is 0.5 µM; as for `C=CCc1c(C)c(C2=NC(C(=O)NO)CO2)cc(F)c1OC` (stereo not drawn), 3.3 µM; as for `O=C(NO)C1COC(c2ccccc2OC(F)(F)F)=N1` (stereo not drawn), above 10 µM.
As for `C=CCCOc1ccc(C2=NC(C(=O)NO)CO2)cc1OC(F)(F)F` (stereo not drawn), the figure is 0.35 µM.
On to `O=C(NO)C1COC(c2ccc(OCc3cccc(F)c3)c(OC(F)(F)F)c2)=N1` (stereo not drawn), for which the IC50 came to 0.25 µM.

These data come from ChEMBL document CHEMBL1135994, “Potent, novel in vitro inhibitors of the Pseudomonas aeruginosa deacetylase LpxC” (J Med Chem, 2002).
